Compound activity from PubChem BioAssay.
An excerpt weighted towards active compounds, which were near 3% of everything screened.
T cruzi inh – T. cruzi replication inhibition | T. cruzi beta-gal in NIH3T3, luminescence, 90 h | inhibition, % (concentration not given with the values) | actives 1.4% (n = 300,000) | AID 1885;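 active = mean inhibition across valid replicates above about 55%, limit read from the data; inconclusive = mean below that limit but half or more replicates reach it; inactive = mean below it, under half of replicates reach it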;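 also: signal also drops with host cell toxicity which is not excluded here; 0% = plate median of DMSO wells and 100% = zero luminescence signal; higher percent means less beta-gal luminescence so fewer parasites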
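compound dosing = single 50 nL compound addition per well in DMSO | material = NIH/3T3 host cells with β-galactosidase reporter T. cruzi | input = 5,000 host fibroblasts per well | timing = ≥90 h infection period, 3 h prior cell attachment | read-out basis = percent inhibition of parasite-derived β-gal signal | detection = GalScreen β-gal luminescence, detergent lysis, 60 min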
PvdQ acylase – blocks Pseudomonas aeruginosa PvdQ acylase activity. actives 0.063% (n = 340,000). purified PvdQ acylase, fluorescence plate reader. AID 488965. inhibition, % at 10 µM; in the data active = inhibition above about 30%, passing the limit was not always enough; inconclusive = no clear call, values can overlap the other calls;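 also: 0% = vehicle neutral wells and 100% = reference inhibitor wells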
PfHsp90 yeast 2 – growth inhibition of yeast expressing Plasmodium Hsp90 | S. cerevisiae expressing PfHsp90, BacTiter-Glo ATP, 48 h; yeast lacking PDR1 and PDR3 efflux regulators | inhibition, % at 9.4 µM | actives 0.32% (n = 310,000) | AID 504621;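 active = every replicate shows inhibition above about 80%, whatever the replicate mean, limit read from the data; inconclusive = mean inhibition reaches the set limit but some replicate falls short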;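 also: 0% = DMSO neutral controls and 100% = 20 µM radicicol positive controls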
HSF1 activator – increases HSF-1 driven luciferase reporter signal; NIH3T3-HGL HSF-1 luciferase reporter, MG132, 8 h; 100% = twice DMSO control signal; activation, % at 9 µM; actives 1.7% (n = 300,000);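 active = mean replicate activation of at least 50% with a set share of replicates each reaching 50%; inconclusive = only one of those two conditions met; inactive = mean below 50% and too few replicates reaching it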;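 also: 0% = median of the neutral control wells and 100% = twice that signal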
N-glyco inh – N-linked glycosylation inhibition | reporter increase, % at 12.5 µM | D54 ERlucT glycosylation luciferase reporter, 24 h; percent of 100 nM tunicamycin response | actives 0.23% (n = 360,000) | AID 588692;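 active = mean luciferase reporter signal, scaled so untreated is 0 and the glycosylation-blocking control 100, at or above a set limit in every replicate; inconclusive = mean reaches the limit but not every replicate does; inactive = mean below the limit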;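 also: luciferase carries N-glycosylation sites so blocking glycosylation raises the light; 0% = median of neutral control wells and 100% = median of 100 nM tunicamycin wells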
CaV13 ICDI inh – Primary screen for inhibitors of IQ motif and Ca2+-dependent inactivation inhibitor domain binding in CACNA1D, Förster resonance energy transfer in living cells, … | HEK cells, CFP/YFP FRET ICDI-IQ, plate reader, 10 min; percent FRET-ratio fall versus neutral wells | inhibition, % at 12.3 µM | actives 0.098% (n = 340,000) | AID 743397;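 active = mean replicate inhibition of at least 30% and at least 1% of replicates passing that level; inconclusive = only one of the two criteria is met; inactive = neither criterion is met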;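 also: 0% = median of the neutral control wells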
Active calls of the source: *; ? = inconclusive; / = not tested or not shown.

SMILES | T cruzi inh | PvdQ acylase | PfHsp90 yeast 2 | HSF1 activator | N-glyco inh | CaV13 ICDI inh
Cc1cccc(/C=C/C(=O)c2ccc([N+](=O)[O-])o2)c1 | 41 | 13 | 103* | ? | 1 | -7
COc1ccc(-c2c(N)cnc(C(=O)O)c2C)c(OCc2ccccc2)c1OC | / | / | / | / | 1 | -17
CC(C)(C)C(=O)Nc1nc(-c2ccccc2)ns1 | 3 | -11 | / | 44 | -7 | -5
COc1cc(N=Nc2ccc3ccccc3c2)ccc1O | -22 | 2 | 110* | 55* | -1 | -6
CCc1nnc(NC(=O)c2ccc(COc3ccc(C)cc3)o2)s1 | -3 | -13 | 7 | -11 | 2 | /
Cc1ccsc1C1Nc2ccc3ncccc3c2C2=C1C(=O)CC(C)(C)C2 (centres undefined) | -8 | 9 | -7 | 11 | 11 | -9
COC(=O)[C@]12C[C@H](CC(=O)NCCCN3CCCC3=O)C(=O)N(Cc3ccccc3)C1=C[C@H](C(C)C)O[C@@H]2C1CC1 | / | / | / | / | / | -3
O=[N+]([O-])c1ccc(N2CCCCC2)cc1 | -4 | 48* | -4 | 14 | 0 | -16
Cc1[nH]n(-c2ccccc2)c(=O)c1/C=N/N1C(=O)c2ccc3c4c(ccc(c24)C1=O)CC3 | -6 | -13 | -22 | 75* | 11 | -3
CCNC(=O)N1CCN(c2ccc(N3CCN(Cc4ccccc4)[C@@H](C)C3)c(C)c2)[C@H](C)C1 | / | / | / | / | / | -11
CC(=O)Nc1ccc(NC(=O)c2ccc(-c3c(C)noc3C)c3ccoc23)cc1 | / | / | / | / | ? | -5
CCS(=O)(=O)Nc1ccc2[nH]c(=O)[nH]c2c1 | -14 | -8 | -14 | 78* | 1 | -2
CC(=O)c1ccc(OC2(C)CCN(Cc3ccc4c(c3)OCCO4)C2)cc1 (centres undefined) | / | / | / | / | 3 | -5
COCCNC(=S)N(C)[C@H]1C[C@H]2c3[nH]c4cccc(-c5ccccc5)c4c3CCN2C(=O)[C@H]1[C@H](C)O | / | / | / | / | / | -4
Cc1cc(Br)cc(C)c1OCCCCN(C)C | 63* | -13 | / | -8 | -2 | -8
CCOC(=O)C1=C(C)N=C2c3ccccc3C(=O)C2C1c1ccc(Cl)cc1 (centres undefined) | 61* | 7 | 37 | -4 | -2 | -5
O=C(NC(c1ccccc1)c1ccsc1)C1CCN(Cc2ccc(Oc3ccccc3)cc2)CC1 (centres undefined) | / | / | / | / | -1 | -10
Cc1ccc(C(O)c2ncc(-c3ccc(F)cc3)[nH]2)cc1F (centres undefined) | / | / | / | / | -5 | -6
COc1ccccc1-c1sc2cc3c(cc2c1-c1ccc(O)cc1)OCO3 | / | -4 | 107* | / | -2 | -6
CC(C)CC(=O)Nc1ccc2nn(-c3ccccc3)nc2c1 | 4 | -13 | 16 | 60* | -5 | -6
O=C(N[C@H](Cc1ccccc1)C(=O)NCC1CCCCC1)[C@H]1O[C@@H](n2ccc(=O)[nH]c2=O)[C@H](O)[C@@H]1O | / | / | / | / | / | -6
O=C(N/N=C/c1ccc(Cl)cc1)c1ccc2c(c1)OCO2 | 4 | 3 | -10 | 55* | 13 | -4
C=CCn1c(C)nc2c(sc3nc4c(cc32)COC(C)(C)C4)c1=O | -4 | -13 | 9 | 53* | -5 | -5
CC1(C(=O)NCc2ccccc2)CSCC(=O)N1CC(F)(F)F (centres undefined) | / | / | / | / | / | -6
CCCCCNC(=O)C(c1ccnc2ccccc12)n1c(=O)c(-c2ccccc2)nc2ccccc21 (centres undefined) | / | / | / | / | / | -4
SMILES | T cruzi inh | PvdQ acylase | PfHsp90 yeast 2 | HSF1 activator | N-glyco inh | CaV13 ICDI inh
O=C(Nc1cccc(Cl)c1)NN(c1ccccc1)C1CCS(=O)(=O)C1 (centres undefined) | / | / | / | / | / | -12
CCc1nnc(NC(=O)C2CCN(c3ncnc4sc(C)c(C)c34)CC2)s1 | / | -13 | -9 | / | 0 | -16
COc1ccc(NC(=O)C(OC)c2ccccc2)cc1Cl (centres undefined) | -11 | -17 | 4 | 8 | 3 | -4
O=c1c([N+](=O)[O-])c(NCCN2CCCCCC2)c2ccccc2n1-c1ccccc1 | 16 | -1 | 3 | 0 | -4 | -3
O=C(/C=C/c1cccs1)Nc1ccncc1 | -13 | 36* | 9 | 16 | -1 | -3
CC1=CN2C(=N)/C(=C/c3ccco3)C(=O)N=C2S1 | -10 | -2 | -41 | 47 | -12 | -15
O=[N+]([O-])C(/C=C(\Cl)[N+](=O)[O-])=C(N1CCCCC1)N1CCCCC1 | 61* | -2 | -44 | -7 | 7 | -4
CCN(CCCNC(=O)CCCN1C(=O)COc2ccc(C)cc21)c1cccc(C)c1 | 20 | -13 | / | 101* | 0 | -9
CC1(Cc2ccc3c(c2)OCO3)C(=O)Nc2c(Cl)ccc(Cl)c21 (centres undefined) | / | / | / | / | -5 | -4
COc1ccc(Cl)cc1-c1noc([C@@H]2O[C@H](CO)[C@H](O)[C@H](O)[C@H]2O)n1 | / | / | / | / | 1 | -7
CSCCC(c1nc2ccccc2[nH]1)n1c(/C=C/c2ccc(Cl)cc2)nc2ccccc21 (centres undefined) | / | / | / | / | / | -8
Cc1ccc(/C=C/C(=O)Nc2ccc(S(=O)(=O)Nc3ncccn3)cc2)cc1 | 0 | 6 | -22 | 11 | -6 | -2
CCCCCC(=O)Nc1cc(S(=O)(=O)N2CCOCC2)ccc1N1CCN(C)CC1 | 64* | -4 | 6 | -8 | 2 | -12
CCNC(=O)C1(C)CCCN(C(=O)c2cc(-c3ccccc3)cs2)C1 (centres undefined) | / | / | / | / | 1 | -5
CN1CCCCC(NC(=O)c2ccc(Cl)cc2Cl)C1=O (centres undefined) | / | / | / | / | / | -2
NC(=O)CC(NC(=O)Cc1ccc(Cl)cc1)c1ccc(NCC2CC2)c([N+](=O)[O-])c1 (centres undefined) | -5 | -25 | -8 | -9 | 43* | -10
O=C(CCc1c[nH]c2ccccc12)NCCc1ccc(Cl)cc1 | 6 | -14 | -3 | 55* | -2 | -4
CC(C)=CCc1c2c(c3occ(-c4ccc(O)cc4)c(=O)c3c1O)C=CC(C)(C)O2 | 41 | -18 | -31 | 9 | -9 | /
Cc1cc(C(=O)NC2CC(C)(C)Cc3c2cnn3-c2ccccc2)n(C)n1 (centres undefined) | -2 | -13 | -5 | 7 | -1 | -5
C[C@]12CCC(O)CC1=CCC1C2CC[C@]2(C)/C(=N\NC(N)=S)CCC12 (some centres undefined) | 66* | -6 | -126 | 13 | -3 | -4
